Measured values gathered from unrelated publications.
Target: Aurora kinase B (AURKB, Homo sapiens, UniProt Q96GD4)
Effect on: enzyme activity

| SMILES | action | method | tested at | remaining activity [%] |
| --- | --- | --- | --- | --- |
| O=C(NCCCNc1nc(Nc2cccc(NC(=O)N3CCCC3)c2)ncc1Br)C1CCC1 | inhibitor | radiometric | 1 µM | 5 |
| O=C(Nc1cnn(-c2csc(C(=O)NC3COC3)c2)c1)Nc1ccccc1Cl | inhibitor | – | 5 µM | 93 |
| CC(C)(C)C(=O)c1sc(NC2CCCCC2)nc1N | inhibitor | – | 10 µM | 107 |
| Cc1nn(CC(F)(F)F)cc1Nc1ncc(C2CC2)c(NCc2ccc(S(N)(=O)=O)cc2)n1 | inhibitor | radiometric | 1 µM | 102 |
| Nc1ncnc2occ(-c3ccc(NC(=O)Nc4cc(C(F)(F)F)ccc4F)cc3)c12 | inhibitor | – | 20 µM | 0.1 |
| CS(=O)(=O)CCNCc1ccc(-c2ccc3ncnc(Nc4ccc(OCc5cccc(F)c5)c(Cl)c4)c3c2)o1 | – | – | 0.5 µM | 98.4 |
| Cc1ccc(C(=O)Nc2ccc(CN3CCN(C)CC3)c(C(F)(F)F)c2)cc1C#Cc1cnc2cccnn12 | inhibitor | – | 23.5 nM | 84 |
| FC(F)c1nc2ccccc2n1-c1nc(N2CCOCC2)nc(N2CCOCC2)n1 | inhibitor | – | 10 µM | 94 |
| O=c1cc(-c2cccc3c2Sc2ccccc2S3)oc(N2CCOCC2)c1 | inhibitor | – | 0.5 µM | 95.8 |
| COc1cc(Nc2cnc(C#N)c(O[C@H](C)CN(C)C)n2)ncc1-c1cnn(C)c1 | inhibitor | radiometric | 1 µM | 42 |
| Cc1nn(CC(F)(F)F)cc1Nc1ncc(Br)c(NCCCNC(=O)C2CCC2)n1 | inhibitor | radiometric | 1 µM | 38 |
| Cc1ccc(Nc2nccc(N(C)c3ccc4c(C)n(C)nc4c3)n2)cc1S(N)(=O)=O | inhibitor | – | 0.5 µM | 64.6 |
| O=C(NCCCNc1nc(Nc2cccc(NC(=O)N3CCCC3)c2)ncc1I)c1cccs1 | inhibitor | radiometric | 1 µM | 3 |
| CCN(CC)c1ccc(C2=NNC(=O)CC2C)cc1[N+](=O)[O-] (stereo not shown) | inhibitor | – | 10 µM | 118 |
| COc1cc2c(N3CCN(C(=O)Nc4ccc(OC(C)C)cc4)CC3)ncnc2cc1OCCCN1CCCCC1 | – | – | 0.5 µM | 89.6 |
| Cc1nn(CC(F)(F)F)cc1Nc1nccc(NCCc2cnc[nH]2)n1 | inhibitor | radiometric | 1 µM | 71 |
| COc1cc(Cl)c(C(=O)N[C@@H](CN[C@H]2CC[C@@H](N)CC2)Cc2ccc(C#N)cc2)cc1-c1ccc(CN[C@H](C)c2ccc(C)cc2)o1 | inhibitor | – | 1 µM | 96 |
| Cc1nn(CC(F)(F)F)cc1Nc1nccc(NCc2ccc(S(N)(=O)=O)cc2)n1 | inhibitor | radiometric | 1 µM | 82 |
| CC(C)(C)c1nc(-c2cccc(NS(=O)(=O)c3c(F)cccc3F)c2F)c(-c2ccnc(N)n2)s1 | inhibitor | radiometric | 1 µM | 81 |
